Sampled rows, rich in hits. Any-hit rate of the full collection: about 5.9%.
Pf Dd2 inh – P. falciparum Dd2 growth inhibition | activity change, % at 10 µM | 94,000 tested, 2.3% active | SYBR Green, 72 h; stronger effect = lower value; in the data active means activity change below about -80%; inconclusive means no clear call, values can overlap the other calls
IDH1 R132H inh – blocks human IDH1 R132H reductase activity; 70,000 tested, 0.18% active; diaphorase/resazurin fluorescence, 60 min; AID 624101; inhibition, % at 10 µM; in the data active means inhibition above about 34%; inconclusive means no clear call, values can overlap the other calls; inactive means below about 11%
Target sequence (O75874 whole entry R132H): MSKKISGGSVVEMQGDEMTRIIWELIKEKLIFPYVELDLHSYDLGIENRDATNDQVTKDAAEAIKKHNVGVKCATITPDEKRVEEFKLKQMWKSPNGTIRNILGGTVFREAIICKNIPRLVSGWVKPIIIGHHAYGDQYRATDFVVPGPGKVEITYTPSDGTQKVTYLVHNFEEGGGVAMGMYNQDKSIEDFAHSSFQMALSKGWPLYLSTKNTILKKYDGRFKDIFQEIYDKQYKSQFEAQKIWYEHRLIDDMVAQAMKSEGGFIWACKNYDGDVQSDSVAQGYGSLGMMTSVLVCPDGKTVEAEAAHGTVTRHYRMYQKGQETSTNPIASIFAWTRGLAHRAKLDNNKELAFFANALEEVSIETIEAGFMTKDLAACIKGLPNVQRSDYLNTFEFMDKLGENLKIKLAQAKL
GASC1 inh – blocks human GASC-1 (KDM4C) demethylase activity; Q9H3R0; GST-KDM4C 2-372, H3K9me3 peptide, LANCE TR-FRET; inhibition, % at 12.5 µM; 96,000 tested, 0.15% active;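 active means mean replicate inhibition above about 25%, with at least 55% of replicates also reaching it, limit read from the data, passing the limit was not always enough; inconclusive means only one of those two conditions met; inactive means neither condition met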
Target sequence (Q9H3R0 2-372 limits assumed): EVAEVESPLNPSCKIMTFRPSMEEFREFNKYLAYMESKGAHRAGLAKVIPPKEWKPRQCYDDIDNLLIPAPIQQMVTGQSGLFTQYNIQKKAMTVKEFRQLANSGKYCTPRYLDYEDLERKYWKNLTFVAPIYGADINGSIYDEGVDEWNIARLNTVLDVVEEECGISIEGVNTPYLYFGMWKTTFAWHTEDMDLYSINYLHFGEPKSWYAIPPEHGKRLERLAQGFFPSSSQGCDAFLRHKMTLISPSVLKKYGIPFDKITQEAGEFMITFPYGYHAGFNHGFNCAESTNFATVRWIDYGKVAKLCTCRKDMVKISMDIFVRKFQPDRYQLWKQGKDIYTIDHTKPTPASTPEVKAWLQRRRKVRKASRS
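Material: N-terminal GST-fused human GASC-1 (KDM4C) fragment, residues 2-372. Input: 10 nM enzyme. Incubation: enzyme reaction 30 min, then detection 60 min, both room temperature. Doses: one test concentration per compound. Read-out basis: inhibition from TR-FRET ratio decrease. Detection: LANCE TR-FRET, excitation 340 nm, emissions 618 and 671 nm.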
T cruzi growth-1 – blocks T. cruzi growth in NIH3T3 culture; 77,000 tested, 5.9% active; T. cruzi beta-gal in NIH3T3, GalScreen luminescence, 90 h; inhibition, % at 8.34 µM;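 active means mean inhibition above about 93%, with at least 55% of replicates each passing it, limit read from the data, passing the limit was not always enough; inconclusive means only one of those two conditions holds; inactive means neither condition holds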
T cruzi growth-2 – inhibitors of T. cruzi proliferation; 5,600 tested, 72% active; T. cruzi beta-gal in NIH3T3, GalScreen luminescence, 90 h; inhibition, % at 8.35 µM; shares compounds with T cruzi growth-1;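 active means mean replicate inhibition above about 95% and at least 55% of replicates individually reaching it, limit read from the data; inconclusive means only one of the two criteria is met; inactive means neither criterion is met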
T cruzi growth-3 – inhibitors of T. cruzi proliferation; shares compounds with T cruzi growth-1; T. cruzi beta-gal in NIH3T3, GalScreen luminescence, 90 h; inhibition, % at 2.09 µM; 5,600 tested, 21% active;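 active means mean inhibition above about 95%, with at least 55% of replicates also reaching it, limit read from the data; inconclusive means meets just one of the two conditions; inactive means meets neither condition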
NIH3T3 tox – kills mouse NIH/3T3 fibroblasts | shares compounds with T cruzi growth-1 | NIH/3T3 viability, CellTiter-Glo ATP luminescence, 90 h | cytotoxicity (signal decrease), % at 8.35 µM | 5,600 tested, 14% active | AID 651742;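 active means mean signal decrease across replicates above about 35% based on untreated-well scatter, with enough replicates individually passing, limit read from the data; inconclusive means no rule stated though some were filed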
3T3 cytotox 2 – NIH/3T3 (mouse) viability loss. 5,600 tested, 56% active. NIH/3T3 viability, CellTiter-Glo ATP luminescence, 90 h. shares compounds with T cruzi growth-1. inhibition, % at 24.9 µM;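 active means mean loss of cell viability signal at or above a set limit, and enough replicates individually reaching it; inconclusive means meets only the mean limit or only the replicate share; inactive means meets neither condition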
Of the large screens only hits and unclear results are named; the others gave an inactive call (follow-up assays come after a bar, where shown).

CC(C)C#Cc1ccc([C@@H]2[C@H](C#N)N(C(=O)C3CCC3)[C@H]2CO)cc1	T cruzi growth-1 inconclusive (no result: IDH1 R132H inh) | T cruzi growth-2 104 | T cruzi growth-3 inactive | NIH3T3 tox inactive | 3T3 cytotox 2 34
COc1cccc(S(=O)(=O)N(C)C[C@H]2Oc3cc(C#CCC(C)C)ccc3S(=O)(=O)N([C@@H](C)CO)C[C@H]2C)c1	T cruzi growth-1 inconclusive | T cruzi growth-2 96.4 | T cruzi growth-3 112.2 | NIH3T3 tox inactive | 3T3 cytotox 2 65.8
OC[C@H]1[C@H](c2ccc(C#CC3CC3)cc2)[C@H]2CN(CCC(F)(F)F)CCCCN21	T cruzi growth-1 98 (no result: IDH1 R132H inh, GASC1 inh) | T cruzi growth-2 111 | T cruzi growth-3 inactive | NIH3T3 tox inactive | 3T3 cytotox 2 106
Cc1cc(C)nc(SC(C)C(=O)Nc2ccc(Cl)cc2)n1 (stereo not drawn)	none (no result: Pf Dd2 inh, GASC1 inh, T cruzi growth-1)
CC(C)C#Cc1ccc([C@H]2[C@@H](CO)N(C(=O)C3CCOCC3)[C@H]2C#N)cc1	T cruzi growth-1 98 | T cruzi growth-2 106 | T cruzi growth-3 inactive | NIH3T3 tox inactive | 3T3 cytotox 2 inactive
C[C@H]1CN([C@@H](C)CO)C(=O)c2cc(NC(=O)Nc3cccc4ccccc34)ccc2O[C@H]1CN(C)Cc1ccccc1	none
Cc1ccc(S(=O)(=O)N(C)C[C@@H]2Oc3cc(C#Cc4ccccc4)ccc3S(=O)(=O)N([C@@H](C)CO)C[C@@H]2C)cc1	none (no result: T cruzi growth-1)
COc1ccc(OCC(=O)Nc2c(C(=O)c3ccc(C)c(F)c3)oc3ccccc23)cc1	none (no result: Pf Dd2 inh, GASC1 inh, T cruzi growth-1)
C[C@H]1CCCCO[C@@H](CN(C)Cc2ccc(C(F)(F)F)cc2)[C@@H](C)CN([C@@H](C)CO)C(=O)c2cc(NC(=O)C3CCCCC3)ccc2O1	T cruzi growth-1 inconclusive (no result: IDH1 R132H inh) | T cruzi growth-2 98.3 | T cruzi growth-3 inactive | NIH3T3 tox inactive | 3T3 cytotox 2 25.8
Cc1noc(C)c1S(=O)(=O)Nc1ccc2c(c1)C(=O)N([C@@H](C)CO)C[C@@H](C)[C@@H](CN(C)C(=O)Nc1ccc(C(F)(F)F)cc1)OCCCC[C@@H](C)O2	T cruzi growth-1 inconclusive (no result: IDH1 R132H inh) | T cruzi growth-2 95.5 | T cruzi growth-3 101.8 | NIH3T3 tox inactive | 3T3 cytotox 2 inconclusive
Cc1ccc(S(=O)(=O)Nc2ccc3c(c2)C(=O)N([C@H](C)CO)C[C@@H](C)[C@H](CN(C)C(=O)Nc2ccc(C(F)(F)F)cc2)OCCCC[C@@H](C)O3)cc1	none
CCCNC(=O)N(C)C[C@@H]1Oc2cc(C#Cc3cccc(F)c3)ccc2S(=O)(=O)N([C@@H](C)CO)C[C@H]1C	T cruzi growth-1 108 | T cruzi growth-2 100 | T cruzi growth-3 inactive | NIH3T3 tox 54 | 3T3 cytotox 2 67
CCCN(C)C[C@H]1OCCCC[C@@H](C)Oc2ccc(NC(=O)c3ccccc3)cc2C(=O)N([C@H](C)CO)C[C@H]1C	none (no result: IDH1 R132H inh)
COC(=O)c1ccccc1NC(=O)Cn1nc(C(F)(F)F)c2c1CCCCC2	none (no result: Pf Dd2 inh, GASC1 inh, T cruzi growth-1)
C[C@@H]1CCCCO[C@@H](CN(C)C(=O)Nc2ccccc2)[C@@H](C)CN([C@@H](C)CO)C(=O)c2cc(NS(=O)(=O)c3ccc(Cl)cc3)ccc2O1	T cruzi growth-1 118 (no result: IDH1 R132H inh) | T cruzi growth-2 104 | T cruzi growth-3 inactive | NIH3T3 tox inactive | 3T3 cytotox 2 inactive
C[C@@H]1CN([C@@H](C)CO)C(=O)CCCn2cc(nn2)CO[C@@H]1CN(C)C(=O)Nc1ccccc1	T cruzi growth-1 inconclusive | T cruzi growth-2 inactive | T cruzi growth-3 inactive | NIH3T3 tox inactive | 3T3 cytotox 2 inactive
COc1ccc(-c2ccc3c(c2)[C@@H]2[C@@H](CCN2C(=O)C2CCCCC2)[C@@H](CO)N3C)cc1	T cruzi growth-1 99.0 (no result: IDH1 R132H inh) | T cruzi growth-2 inactive | T cruzi growth-3 108.4 | NIH3T3 tox inactive | 3T3 cytotox 2 106.1
COc1ccc(S(=O)(=O)N(C)C[C@@H]2OCCCC[C@@H](C)Oc3ccc(NS(=O)(=O)c4ccc(F)cc4)cc3C(=O)N([C@@H](C)CO)C[C@@H]2C)cc1	T cruzi growth-1 111.8 | T cruzi growth-2 101.1 | T cruzi growth-3 inactive | NIH3T3 tox inactive | 3T3 cytotox 2 52.6
CCCC#Cc1ccc2c(c1)O[C@@H](CN(C)Cc1cccnc1)[C@H](C)CN([C@@H](C)CO)S2(=O)=O	T cruzi growth-1 121.9 | T cruzi growth-2 99.2 | T cruzi growth-3 inactive | NIH3T3 tox 54.9 | 3T3 cytotox 2 106.8
CNC[C@@H]1OCCCC[C@H](C)Oc2ccc(NC(=O)CCC(F)(F)F)cc2C(=O)N([C@@H](C)CO)C[C@@H]1C	T cruzi growth-1 97.7 | T cruzi growth-2 inconclusive | T cruzi growth-3 inactive | NIH3T3 tox inactive | 3T3 cytotox 2 inactive
COCC(=O)N1CCCCN2[C@H](CO)[C@H](c3ccc(-c4ccc(OC)cc4)cc3)[C@@H]2C1	T cruzi growth-1 103 (no result: IDH1 R132H inh) | T cruzi growth-2 inactive | T cruzi growth-3 inactive | NIH3T3 tox inactive | 3T3 cytotox 2 32
CC(C)C1Cc2c(sc3nc(SCC(=O)Nc4ccc(Cl)cc4Cl)nc(N)c23)CO1 (stereo not drawn)	none (no result: Pf Dd2 inh, GASC1 inh, T cruzi growth-1)
N#C[C@H]1[C@H](c2ccc(C#Cc3ccc(F)cc3)cc2)[C@@H](CO)N1C(=O)C1CCC1	none (no result: IDH1 R132H inh)
C[C@@H]1CCCCO[C@@H](CN(C)Cc2ccc(C(=O)O)cc2)[C@@H](C)CN([C@@H](C)CO)C(=O)c2cc(NC(=O)C3CCCCC3)ccc2O1	none
CCc1csc(N2[C@H](C#N)[C@H](c3ccc(-c4ccc(F)cc4)cc3)[C@@H]2CO)n1	T cruzi growth-1 102 (no result: IDH1 R132H inh) | T cruzi growth-2 101 | T cruzi growth-3 110 | NIH3T3 tox inactive | 3T3 cytotox 2 37
[N-]=[N+]=NC[C@H](Cc1ccccc1)NC(=O)c1ccccc1	none (no result: Pf Dd2 inh, GASC1 inh, T cruzi growth-1)
Cn1c(-c2cc(Br)cs2)nc(=O)c2cc(Cl)ccc21	none (no result: Pf Dd2 inh, GASC1 inh, T cruzi growth-1)
COc1ccc2c3c([nH]c2c1)[C@@H](CO)N(Cc1cccnc1)CC31CCN(C(=O)c2cccnc2)CC1	none (no result: IDH1 R132H inh, T cruzi growth-1)
OC[C@H]1[C@H](c2ccc(-c3ccccc3)cc2)[C@@H]2CN(CCC(F)(F)F)CCCCN12	T cruzi growth-1 106 (no result: IDH1 R132H inh) | T cruzi growth-2 100 | T cruzi growth-3 inactive | NIH3T3 tox 65 | 3T3 cytotox 2 102
O=C(O)c1ccc(/C=N/NC(=O)c2ccc(C(=O)NO)cc2)cc1	none (no result: Pf Dd2 inh, GASC1 inh, T cruzi growth-1)
Cc1noc(C)c1S(=O)(=O)N(C)C[C@H]1OCCCC[C@@H](C)Oc2ccc(NS(=O)(=O)c3ccc(Cl)cc3)cc2C(=O)N([C@@H](C)CO)C[C@@H]1C	T cruzi growth-1 100 (no result: IDH1 R132H inh) | T cruzi growth-2 107 | T cruzi growth-3 inactive | NIH3T3 tox inactive | 3T3 cytotox 2 inactive
N#C[C@H]1[C@@H](c2ccc(C#Cc3cccc(F)c3)cc2)[C@@H](CO)N1C(=O)C1CCCC1	none (no result: IDH1 R132H inh)
